# Screens deposited in PubChem BioAssay by several laboratories.
# Compounds with a hit are over-represented: about 4.1% of the library has one in this group of screens.
# KCNQ1 act = potentiators or activators of human KCNQ1 potassium channel; P51787; B-score at 10 µM; CHO-K1 KCNQ1, thallium flux FluxOR fluorescence; active compounds read high; AID 2648; 310,000 compounds, 0.35% hits;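 active = fluorescence ratio B-score, a plate-corrected score, at least three library SD, with initial intensity B-score within 5 SD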
#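 Medium – assay buffer, equal DMSO in all wells · Material – CHO-K1 cell line with stable KCNQ1 potassium channel expression · Signal – kinetic FluxOR thallium fluorescence, 10-s 1-Hz baseline, 110-s post-stimulus read · Compound – single concentration per compound, DMSO matched to controls · Schedule – 37 °C overnight plating, 90-min dark dye load, 20-min compound pretreatment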
# KCNK9 inh = human KCNK9 channel inhibition; Q9NPC2; HEK293 KCNK9, FluxOR thallium flux fluorescence; active compounds read low; B-score at 10 µM; 310,000 compounds, 1.2% hits; AID 488922;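 active = ratio B-score over 3 SD below the library mean, with starting fluorescence within 5 SD of its mean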;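 also: negative B-score means less thallium flux so channel inhibition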
# KCC2 mod = modulates chloride dependent transport by human KCC2. KCC2 cells, thallium flux FluoZin-2 fluorescence. B-score of Tl+ flux slope (higher = more flux/activation; lower = inhibition) at 10 µM. 190,000 compounds, 2.2% hits. AID 1456;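 active = thallium flux slope and its plate-corrected score both differing from the plate sample mean at a set confidence after two filtering rounds, in either direction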;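 also: slope of fluorescence scaled to starting intensity during 10 to 20 s after thallium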
# Target sequence (Q9H2X9 whole entry, looked up): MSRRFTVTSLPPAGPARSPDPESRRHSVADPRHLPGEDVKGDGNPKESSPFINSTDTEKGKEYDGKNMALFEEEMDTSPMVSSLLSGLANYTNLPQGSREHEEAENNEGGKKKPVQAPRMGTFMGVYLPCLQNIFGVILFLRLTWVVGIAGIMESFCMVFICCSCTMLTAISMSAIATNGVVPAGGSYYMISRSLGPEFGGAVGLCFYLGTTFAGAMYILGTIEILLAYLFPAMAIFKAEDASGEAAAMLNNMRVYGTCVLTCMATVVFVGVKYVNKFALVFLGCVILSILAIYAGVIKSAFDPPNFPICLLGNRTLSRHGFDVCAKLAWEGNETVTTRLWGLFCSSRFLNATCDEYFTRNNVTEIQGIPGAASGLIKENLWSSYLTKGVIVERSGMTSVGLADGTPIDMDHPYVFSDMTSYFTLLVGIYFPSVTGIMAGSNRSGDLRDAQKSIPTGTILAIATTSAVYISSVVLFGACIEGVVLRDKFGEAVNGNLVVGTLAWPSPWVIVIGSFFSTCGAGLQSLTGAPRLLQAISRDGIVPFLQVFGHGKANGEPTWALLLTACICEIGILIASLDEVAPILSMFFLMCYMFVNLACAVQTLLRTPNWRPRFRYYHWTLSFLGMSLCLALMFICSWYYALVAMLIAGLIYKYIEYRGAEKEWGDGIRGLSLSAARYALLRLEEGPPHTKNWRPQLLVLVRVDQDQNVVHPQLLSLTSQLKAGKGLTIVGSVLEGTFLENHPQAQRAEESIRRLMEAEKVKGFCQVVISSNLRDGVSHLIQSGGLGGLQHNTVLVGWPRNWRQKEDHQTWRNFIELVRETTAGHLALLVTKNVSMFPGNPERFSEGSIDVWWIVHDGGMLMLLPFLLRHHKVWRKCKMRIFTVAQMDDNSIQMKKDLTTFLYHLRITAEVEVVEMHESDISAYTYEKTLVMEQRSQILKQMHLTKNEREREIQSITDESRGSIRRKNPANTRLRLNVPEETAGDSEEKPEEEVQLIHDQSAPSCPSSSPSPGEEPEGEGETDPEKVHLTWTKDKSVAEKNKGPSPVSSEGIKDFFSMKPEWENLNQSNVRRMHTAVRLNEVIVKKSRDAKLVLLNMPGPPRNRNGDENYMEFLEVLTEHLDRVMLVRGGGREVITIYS
# hERG protect = compounds protecting human hERG from proarrhythmic drug block; Q12809; CHO-hERG, FluxOR thallium flux, dofetilide IC70 present; activation (rescue from dofetilide block), less the hit threshold, % at 10 µM; 310,000 compounds, 0.51% hits;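 active = activation above the mean of controls blocked by dofetilide plus 5 SD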;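 also: thallium influx through hERG after potassium depolarization seen as dye fluorescence rise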
# KCNQ1 inh = blocks the human KCNQ1 potassium channel; CHO-K1 KCNQ1, FluxOR thallium flux fluorescence; active compounds read high; B-score at 10 µM; 310,000 compounds, 1.3% hits;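 active = compounds whose thallium flux B-score, printed positive for inhibition, exceeds three library SD while starting fluorescence stays within three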;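 also: channel opened by potassium depolarization with thallium stimulus after 20 min compound exposure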
# KCNK3 block = human KCNK3 channel inhibition, primary screen | O14649 | CHO-KCNK3 thallium flux, FluxOR fluorescence; active compounds read low | B-score at 10 µM | 340,000 compounds, 0.84% hits;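 active = B-score under library mean minus 4 SD, starting fluorescence ratio at most library mean plus 5 SD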;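 also: more negative B-score means stronger inhibition of thallium flux through KCNK3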
# Numbers without * were called inactive; i = inactive; / = no result shown.
SMILES,KCNQ1 act,KCNK9 inh,KCC2 mod,hERG protect,KCNQ1 inh,KCNK3 block
Cc1ccc(C(=O)c2c(C)oc3c2C(=O)C(=O)c2ccccc2-3)cc1,i,i,-0.723,-16.1,i,i
Cc1cccc(OCCn2c(=S)[nH]c3ccccc32)c1,i,i,8.91*,-0.7,i,i
Cc1nc(SCc2cccc(F)c2)c2oc3ccccc3c2n1,i,i,0.405,5.0*,i,i
COc1ccccc1/C=C/C(=O)N1CCN(S(=O)(=O)c2cc(C)ccc2C)CC1,/,/,/,/,/,-8.78*
Cc1ccc(OCC(=O)Nc2ccon2)c([N+](=O)[O-])c1,i,i,/,-9.2,i,i
COc1ccc(-c2csc(NC(=O)C3CCCCN3S(=O)(=O)c3ccccc3)n2)cc1 (stereo not given),151*,i,0.158,-8.0,i,i
CN(C(=O)CSc1nnc(-c2ccco2)n1C)C1CCCCC1,/,/,/,/,/,i
CCN(C(=O)CSc1nc2cc(Cl)ccc2c(=O)n1CC(C)C)C1CCS(=O)(=O)C1 (stereo not given),i,i,/,-14.4,i,-10.6*
O=C(Cn1ncc2c(=O)oc3ccccc3c21)N1CCN(C(=O)c2ccco2)CC1,8*,i,0.0848,-11.6,i,i
CC(=O)N1CCOc2ccc(S(=O)(=O)N(C)c3ccc(C)cc3)cc21,i,i,/,-5.0,i,i
Cc1sc(-c2ccccn2)nc1OC(=O)c1cccc(Cl)c1Cl,i,i,/,5.8*,i,i
COc1cccc(C(=O)NCC(=O)N2CCN(c3ccc(C(F)(F)F)cn3)CC2)c1,/,/,/,/,/,i
CCOC(=O)c1ccc2c(c1)n(CC)c(/C=C/N(C)c1ccccc1)[n+]2CC,i,i,0.222,-28.7,8*,i
COC(=O)c1c(-c2ccccc2)noc1C,i,i,0.258,5.8*,i,i
O=C(N/N=C1\CC2CC=CC12)c1ccccc1Cl (stereo not given),i,i,0.35,-14.6,i,i
OC1(c2ccc(Cl)cc2)CN(c2ccccc2)C2=[N+]1CCS2 (stereo not given),i,i,-0.8,-14.1,6*,i
CC1CC2=C(NC(=S)NC2c2ccccc2F)/C(=C/c2ccccc2F)C1 (stereo not given),i,i,1.06,-10.7,6*,i
CCOC(=O)c1c(NC(=O)CSc2nnnn2CC)sc(C)c1C,i,-7.66*,/,-6.6,i,i
CN(CC(=O)O)Cc1oc(CO)cc(=O)c1O,/,/,/,/,/,i
COc1ccc2oc(C(=O)OCC(=O)NC(C)c3ccccc3)c(C)c2c1 (stereo not given),i,i,/,-5.0,i,i
CCCCn1c(N)c(N(CCOC)C(=O)C2CCN(S(=O)(=O)c3ccc(Cl)cc3)CC2)c(=O)[nH]c1=O,i,i,/,-12.0,i,i
COc1ccc(/C(C)=N/NC(=O)c2cccc(S(=O)(=O)N3CCCC3)c2)c(O)c1,i,i,/,-12.0,i,i
COc1cc(C(=O)NCC(=O)NNC(=O)C2COc3ccccc3O2)cc(OC)c1OC (stereo not given),/,/,/,/,/,i
CCc1nnc(SCC(=O)Nc2nnc(C)s2)n1CC1CCCO1 (stereo not given),i,i,/,-5.6,i,i
Cc1ccc(C(=O)NCC2CCCO2)cc1[N+](=O)[O-] (stereo not given),i,i,i,4.7*,i,i
SMILES,KCNQ1 act,KCNK9 inh,KCC2 mod,hERG protect,KCNQ1 inh,KCNK3 block
O=C(N/N=C/c1sc(N2CCOCC2)nc1-c1ccccc1)c1ccccc1O,i,i,0.851,-13.0,9*,i
CC(=O)c1ccc(N=Nc2c(C)[nH]n(-c3ccccc3)c2=O)cc1,i,i,/,-8.3,6*,i
CCOC(=O)c1c(C)oc2ccc(O)cc12,i,i,/,-19.3,i,i
O=C(O)/C=C/C(=O)Nc1ccc(OC(F)(F)F)cc1,i,i,-0.25,-1.8,i,i
CCCCNC(=S)NNC(=O)c1cc(-c2ccncc2)nc2ccccc12,i,i,/,-11.2,i,i
Cc1onc(-c2ccccc2Cl)c1C(=O)N(C)C1CCCCC1,i,i,0.0027,-11.8,i,i
Cn1nccc1C(=O)Nc1ccc2c(c1)OCO2,i,i,/,-12.0,i,i
COc1cc(/C=C2/C(=O)ON=C2c2ccccc2)ccc1O,i,i,-0.957,-20.7,i,i
COc1ccc(Cl)cc1C(=O)Nc1ccc(NC(C)=O)cc1,i,i,-0.312,-2.1,i,i
c1cncc(-c2nnc(-c3ccco3)o2)c1,i,i,-0.0715,6.3*,i,i
Cc1c(Cl)cccc1NC(=S)NCCC(c1ccccc1)c1ccccc1,i,i,-0.0565,-4.5,11*,i
CSc1cccc(NC(=O)CN2C(=O)c3ccccc3S2(=O)=O)c1,21*,i,0.42,6.5*,i,i
COc1ccc(Cl)cc1NC(=O)C(C)N(C)Cc1ccc(C(F)(F)F)cc1 (stereo not given),i,-7.41*,0.147,-16.7,i,i
COc1cc(NC(=S)NCCC(c2ccccc2)c2ccccc2)cc(OC)c1,i,i,-0.321,-9.8,6*,i
O=C1/C(=C/c2ccc(N3CCOCC3)o2)SC(=Nc2ccccc2)N1CCc1c[nH]c2ccccc12,i,i,-1.59,-28.5,7*,i
CS(=O)(=O)N(CC(=O)Nc1cccc([N+](=O)[O-])c1)c1ccccc1,i,i,-0.137,-9.6,i,i
O=C(O)CN1C(=O)C(=O)N(Cc2ccc(C(F)(F)F)cc2)C1=O,i,i,/,5.4*,i,i
CC[C@H](C)[C@H]1O[C@]2(CC[C@@H]1C)C[C@@H]1C[C@@H](CC=C(C)[C@@H](O[C@H]3C[C@H](OC)[C@@H](O[C@H]4C[C@H](OC)[C@@H](O)[C@H](C)O4)[C@H](C)O3)[C@@H](C)C=CC=C3CO[C@@H]4[C@H](O)C(C)=C[C@@H](C(=O)O1)[C@]34O)O2,/,/,/,/,/,i
O=C(Nc1nc2n(n1)C(c1ccc(Cl)cc1)CC(c1ccc(Cl)cc1)N2)c1ccco1 (stereo not given),i,-7.68*,-2.37,-9.7,i,/
Cc1cccc(C(=O)NC(=S)NNC(=O)c2ccccc2Cl)c1,i,i,40.1*,-1.4,i,i
COc1ccc(N2CCN(C(=O)COC(=O)Cc3c(F)cccc3Cl)CC2)cc1,i,i,/,-15.6,i,i
Cc1ccc(NC(=O)CN(C)C(=O)c2cccc(S(=O)(=O)NCc3ccco3)c2)cc1,/,/,/,/,/,i
